This is an account of results in ChEMBL document CHEMBL2311271 (Eur J Med Chem, 2013).

What all share (format): functional, cell-based
The test system of assay [1] is KB. Description: Cytotoxicity against human KB cells by MTT assay. In outline: (§1)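 Cells grown in RPMI-1640 with 10% fetal calf serum plus penicillin and streptomycin, 37 °C, 5% CO₂. Compounds in DMSO, final ≤2% (v/v), tested in 96-well cultures with MTT staining. IC₅₀ = concentration cutting optical density 50% versus untreated cells; three replicate wells per point; mean of three independent determinations.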
(Formazan colour is commonly taken as a measure of viable cells.)

Assay [2] deals with CWR22R. Briefly: Cytotoxicity against human 22Rv1 cells by MTT assay. In outline: as §1
Assay [3] concerns U-251. Description: Cytotoxicity against human U251 cells by MTT assay. In outline: as §1
Assay [4] can be described thus: Cytotoxicity against human Blu-87 cells by MTT assay. In a few lines: as §1
The test system of assay [5] is 769-P. Description: Cytotoxicity against human 769-P cells by MTT assay. In a few lines:
as §1

The subject of assay [6] is SCaBER. Briefly: Cytotoxicity against human SCaBER cells by MTT assay. In a few lines:
as §1

Assay [7] deals with HT-29. Description: Cytotoxicity against human HT-29 cells by MTT assay. In a few lines:
as §1

The subject of assay [8] is 786-0. Briefly: Cytotoxicity against human 786-0 cells by MTT assay. In outline: as §1
For assay [9], the system named is A-375. Briefly: Cytotoxicity against human A375 cells by MTT assay. In outline: as §1
The test system of assay [10] is A549. Description: Cytotoxicity against human A549 cells by MTT assay. In outline:
as §1

Assay [11] concerns OS-RC-2. Description: Cytotoxicity against human OS-RC2 cells by MTT assay. In outline: as §1
Assay [12] relates to MCF7. Description: Cytotoxicity against human MCF7 cells by MTT assay. In a few lines:
as §1

The subject of assay [13] is HepG2. Description: Cytotoxicity against human HepG2 cells by MTT assay. In a few lines:
as §1

The test system of assay [14] is Bel-7402. Description: Cytotoxicity against human Bel7402 cells by MTT assay. In outline: as §1
The subject of assay [15] is BGC-823. Briefly: Cytotoxicity against human BGC823 cells by MTT assay. In a few lines: as §1
Assay [16] relates to HeLa. Briefly: Cytotoxicity against human HeLa cells by MTT assay. In a few lines: as §1

Bounds are passed on as bounds.

For the molecule `Cc1c2c(cc[n+]1Cc1ccccc1)c1ccc(OCCCc3ccccc3)cc1n2CC(C)C`, the IC50 in [1] is less than 1.5 µM; in assay [2] it was 2.8 µM; in assay [3], 2.5 µM; in [4], 3.8 µM; in [5], 3.7 µM; in assay [6], 3.6 µM. Moreover, the IC50 in assay [7] is 4.9 µM; in assay [8] it was 2.3 µM; in [9], less than 1.5 µM; in [10], less than 1.5 µM; in assay [11], 3.5 µM; in assay [12] it was 9.2 µM. Further, the IC50 was 4 µM in assay [13], 1.3 µM in assay [14], 2.5 µM in [15] and 1.4 µM in [16].

`CCCCOc1ccc2c3cc[n+](Cc4ccccc4)c(C)c3n(CC(C)C)c2c1`: the half-inhibitory concentration (IC50) is 6 µM in assay [1]; less than 1.6 µM in [2]; 1.8 µM in assay [3]; 8.9 µM in assay [4]; 2.3 µM in [5]; 9.7 µM in assay [6]. Moreover, the half-inhibitory concentration (IC50) in [7] came out at 4 µM; in assay [8], 2.4 µM; in [9], 2.1 µM; in assay [10], 2.2 µM; in [11], 5.8 µM.

With `CCCCn1c2cc(OCc3ccccc3)ccc2c2cc[n+](Cc3ccccc3)c(C)c21`, the IC50 was 4 µM in [1]; 2.1 µM in assay [2]; 5.5 µM in assay [3]; 4.6 µM in [4]; 20 µM in [5]; 8.5 µM in [6]. Besides, the 50% inhibitory concentration (IC50) is 3.7 µM in [7]; less than 1.5 µM in assay [8]; 4 µM in assay [9]; 4.4 µM in assay [10]; 3.6 µM in [11]; 15.7 µM in assay [12]. Further, the half-maximal inhibitory concentration (IC50) in assay [13] was 2.7 µM; in [14], 3.6 µM; in [15] it was 21.4 µM; in assay [16], 2.2 µM.

`CCCCOc1ccc2c3cc[n+](Cc4ccccc4)c(C)c3n(CCCc3ccccc3)c2c1`: the half-inhibitory concentration (IC50) was less than 1.5 µM in [1]; 3.4 µM in [2]; 3.7 µM in assay [3]; 4.4 µM in assay [4]; 2.9 µM in assay [5]; 4.7 µM in assay [6]. Moreover, the 50% inhibitory concentration (IC50) in assay [7] is 3.4 µM; in [8], 2.6 µM; in assay [9], 1.5 µM; in assay [10] it was less than 1.5 µM; in assay [11], 6.8 µM; in assay [12] it was 3.8 µM. Also, the 50% inhibitory concentration (IC50) in assay [13] was 4.1 µM; in assay [14] it was 2.5 µM; in [15] it was 4.1 µM; in assay [16], 3.9 µM.

Take `CCCCCCCCCCOc1ccc2c3cc[n+](Cc4ccccc4)c(C)c3n(CC(C)C)c2c1`: the half-maximal inhibitory concentration (IC50) is less than 1.5 µM in assay [1]; less than 1.5 µM in assay [2]; 1.5 µM in assay [3]; 3.2 µM in assay [4]; less than 1.5 µM in [5]; 7.8 µM in assay [6]. For the same molecule, the half-maximal inhibitory concentration (IC50) in assay [7] was 1.7 µM; in assay [8], 1.9 µM; in assay [9] it was less than 1.5 µM; in [10], less than 1.5 µM; in assay [11], 4 µM; in [12], 1.8 µM. Also, the IC50 in assay [13] was 2.4 µM; in assay [14], 5.8 µM; in [15], 2 µM; in assay [16], 1.6 µM.

Turning to `CCCCn1c2cc(OCCCc3ccccc3)ccc2c2ccnc(C)c21`, the IC50 was 41.6 µM in [1]; 40.5 µM in [2]; 29.9 µM in assay [3]; 26.9 µM in [4]; 21.3 µM in assay [5]; 20.3 µM in assay [6]. Moreover, the half-inhibitory concentration (IC50) in assay [7] came out at 51.2 µM; in assay [8] it was 12.9 µM; in assay [9], 21.5 µM; in [10], 28.1 µM; in [12], 16 µM; in [13], 15.6 µM. The concentration for half-maximal inhibition (IC50) in assay [14] was more than 100 µM; in assay [15] it was 13.8 µM; in assay [16] it was 24.7 µM.

Turning to `CCCCCCCCOc1ccc2c3cc[n+](Cc4ccccc4)c(C)c3n(CCCc3ccccc3)c2c1`, the IC50 in assay [1] was less than 1.5 µM; in [2], less than 1.5 µM; in assay [3] it was 2.9 µM; in assay [4], 1.9 µM; in assay [5], 1.8 µM; in [6], 6.1 µM. The half-inhibitory concentration (IC50) in assay [7] was 3.4 µM; in assay [8] it was less than 1.5 µM; in assay [9], less than 1.5 µM; in assay [10], 1.6 µM; in assay [11], 1.7 µM.

Regarding `CCCCn1c2cc(OCC(C)C)ccc2c2cc[n+](Cc3ccccc3)c(C)c21`, the IC50 came out at 2 µM in assay [1]; 6.7 µM in assay [2]; 12.1 µM in assay [3]; 12.3 µM in assay [4]; 4.6 µM in [5]; 18.2 µM in assay [6]. Besides, the concentration for half-maximal inhibition (IC50) is 3.1 µM in assay [7]; 2.5 µM in [8]; 4.2 µM in [9]; 3.8 µM in assay [10]; 3.2 µM in assay [11]; 10.4 µM in assay [12]. Also, the IC50 was determined as 4.2 µM in assay [13], 2.7 µM in [14], 4.6 µM in [15] and 3.9 µM in assay [16].

Turning to `Cc1c2c(cc[n+]1Cc1ccccc1)c1ccc(OCC(C)C)cc1n2CC(C)C`, the IC50 in assay [1] is less than 1.5 µM; in assay [2], 2.6 µM; in assay [3], 4.5 µM; in [4] it was 5.2 µM; in assay [5] it was less than 1.5 µM; in assay [6], 12.8 µM. Also, the IC50 in assay [7] turned out to be 4.2 µM; in assay [8], 3.4 µM; in assay [9], 3.9 µM; in assay [10], 4.3 µM; in [11], 8.3 µM; in assay [12], 2.9 µM. The IC50 worked out at 5.7 µM in assay [13], 4.3 µM in assay [14], 5.4 µM in [15] and 2.1 µM in assay [16].

For the molecule `CCCCOc1ccc2c3cc[n+](Cc4ccccc4)c(C)c3n(CC)c2c1`, the IC50 in assay [1] is less than 1.7 µM; in assay [3] it was 14.2 µM; in assay [4], 22.9 µM; in assay [5], 4.6 µM; in [6] it was 21.8 µM; in assay [7], 6.4 µM. Further, the IC50 came to 7.8 µM in assay [8]; 6.9 µM in assay [9]; 13 µM in assay [10]; 8.8 µM in assay [11]; 5.9 µM in assay [12]; 10 µM in [13]. The 50% inhibitory concentration (IC50) stood at 2.9 µM in [14], 10.9 µM in assay [15] and 2.4 µM in assay [16].

Take `CCCCn1c2cc(OCC(C)C)ccc2c2ccnc(C)c21`: the IC50 is 19.4 µM in assay [1]; 32.3 µM in assay [3]; 17.4 µM in assay [4]; 4 µM in assay [5]; 15.9 µM in assay [6]; 20.1 µM in [7]. Also, the IC50 in [8] was 14.4 µM; in [9], 18.4 µM; in assay [10], 30 µM; in assay [11] it was 30.5 µM; in assay [12], 21.6 µM; in [13] it was 15.3 µM. The IC50 in assay [14] worked out at 25.6 µM; in assay [15], 23.4 µM; in [16] it was 40.7 µM.

As usually defined, the IC50 is the concentration needed to halve the response being measured. Low values mean inhibition by little substance, high ones a need for much substance.
